Data from ChEMBL document CHEMBL1137922, “Synthesis and activity of novel analogs of hemiasterlin as inhibitors of tubulin polymerization: modification of the A segment” (Bioorg Med Chem Lett, 2004).
Activity calls are given as the source filed them. The calls are words filed in the database; no cut-off is given here.

Assays:
Bos taurus [1] = organism: Bos taurus; assay: Percent inhibition of bovine microtubule-assisted protein (MAP) rich tubulin polymerisation at concentration of 0.3 uM; format: functional
How it was run: (§1)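 Bovine MAP-rich tubulin (final 1.5 mg/mL) was prepared in cold PEM buffer (80 mM NaPIPES pH 6.9, 1 mM MgCl2, 1 mM EGTA) with 1 mM GTP and spun at 12,000g for 10 min at 4 C. It was added to duplicate compound wells (final 0.3 µM); controls held 0.3% DMSO. A340 was read every minute for 60 min at 24 C.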

Bos taurus [2] = organism: Bos taurus; assay: Percent inhibition of bovine microtubule-assisted protein (MAP) rich tubulin polymerisation at concentration of 0.3 uM; (result for 2); format: functional; how it was run: as §1
KB85 (Homo sapiens) = assay: Concentration required to kill human epidermoid KB85 cell lines containing moderate levels of P-glycoprotein after 3 days of continuous exposure; conditions: KB85, 72 h
KB 3-1 = assay: Concentration required to kill human epidermoid KB-3-1 cell lines containing very low levels of P-glycoprotein after 3 days of continuous exposure; format: functional, cell-based; conditions: KB 3-1, 72 h
How it was run: (§2)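 KB-3-1, KB85 and KBV1 cells were plated at densities set to reach 60–90% confluence at analysis. Compounds were serially diluted in medium as 2× stocks and added in duplicate. After 3 days of incubation, cell survival was read by SRB assay and reported as IC50.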

KB [3] = assay: Concentration required to kill human epidermoid KBV1 cell lines containing very high levels of P-glycoprotein after 3 days of continuous exposure; format: functional, cell-based; conditions: 72 h; how it was run: as §2
Mus musculus [4] = assay: Minimum effective dose against Lox melanoma human xenograft models in athymic mice; format: functional
How it was run: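 Lox melanoma cells (1.5–7 × 10^6) were injected sc into athymic mice. At 80–100 mg tumour mass, animals were randomised into groups of 5 or 10 and dosed iv in saline. Tumour length and width were measured weekly, with mass = (L·W²)/2. Relative tumour growth and %T/C were calculated.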

Mus musculus [5] = assay: Minimum tolerated dose against Lox melanoma human xenograft models in athymic mice; format: functional
Mus musculus [6] = organism: Mus musculus; assay: Effect at 1.5 mpk against HCT-15 cell line expressing P-glycoprotein transporter in athymic mice; Active; format: functional, organism-based
Mus musculus [7] = organism: Mus musculus; assay: Effect at 1.5 mpk against DLD1 cell line expressing P-glycoprotein transporter in athymic mice; Active; format: functional, organism-based; conditions: DLD-1
Mus musculus [8] = organism: Mus musculus; assay: Effect at 1.5 mpk against MX1W cell line expressing P-glycoprotein transporter in athymic mice; Active; format: functional, organism-based
Mus musculus [9] = organism: Mus musculus; assay: Effect at 2 mpk against MX1W cell line expressing P-glycoprotein transporter in athymic mice; Active; format: functional, organism-based
Mus musculus [10] = organism: Mus musculus; assay: Effect at 2 mpk against HCT-15 cell line expressing P-glycoprotein transporter in athymic mice; Active; format: functional, organism-based
Mus musculus [11] = organism: Mus musculus; assay: Effect at 2 mpk against DLD1 cell line expressing P-glycoprotein transporter in athymic mice; Active; format: functional, organism-based; conditions: DLD-1
Bos taurus [12] = organism: Bos taurus; assay: Percent inhibition of bovine microtubule-assisted protein (MAP) rich tubulin polymerisation at concentration of 0.3 uM; Not applicable; format: functional; how it was run: as §1
Mus musculus [13] = organism: Mus musculus; assay: Effect at 1.6 mpk against MX1W cell line expressing P-glycoprotein transporter in athymic mice; Active; format: functional, organism-based
Mus musculus [14] = organism: Mus musculus; assay: Effect at 1.6 mpk against DLD1 cell line expressing P-glycoprotein transporter in athymic mice; Active; format: functional, organism-based; conditions: DLD-1
Mus musculus [15] = organism: Mus musculus; assay: Effect at 1.6 mpk against HCT-15 cell line expressing P-glycoprotein transporter in athymic mice; Active; format: functional, organism-based
Mus musculus [16] = organism: Mus musculus; assay: Effect at 4 mpk against DLD1 cell line expressing P-glycoprotein transporter in athymic mice; Active; format: functional, organism-based; conditions: DLD-1
KB [17] = assay: Concentration required to kill 50% of human epidermoid KBV1 cell lines containing very high levels of P-glycoprotein after 3 days of continuous exposure; format: functional, cell-based; conditions: 72 h; how it was run: as §2
Mus musculus [18] = organism: Mus musculus; assay: Effect at 3 mpk against MX1W cell line expressing P-glycoprotein transporter in athymic mice; Active; format: functional, organism-based
Mus musculus [19] = organism: Mus musculus; assay: Effect at 3 mpk against HCT-15 cell line expressing P-glycoprotein transporter in athymic mice; inactive; format: functional, organism-based

Row | SMILES | Inhibition (Bos taurus [1]) | Inhibition (Bos taurus [2]) | IC50 (KB85 (Homo sapiens)) | IC50 (KB 3-1) | IC50 (KB [3]) | other results
1 | CN[C@H](C(=O)N[C@H](C(=O)N(C)[C@H](/C=C(\C)C(=O)O)C(C)C)C(C)(C)C)C(C)(C)c1cccc(C(C)=O)c1 | 93% | 87% | 5.8 nM | 1.9 nM | 370 nM | 
2 | CN[C@H](C(=O)N[C@H](C(=O)N(C)[C@H](/C=C(\C)C(=O)O)C(C)C)C(C)(C)C)C(C)(C)c1cc(C(F)(F)F)cc(C(F)(F)F)c1 | 60% | 93% | 19 nM | 17 nM | 457 nM | 
3 | CN[C@H](C(=O)N[C@H](C(=O)N(C)[C@H](/C=C(\C)C(=O)O)C(C)C)C(C)(C)C)C(C)(C)c1cccc(C(F)(F)F)c1 | 98% | 96% | 1.7 nM | 0.65 nM | 42.7 nM | MED (Mus musculus [4]): 1 mpk; MTD (Mus musculus [5]): >5 mpk
4 | CN[C@H](C(=O)N[C@H](C(=O)N(C)[C@H](/C=C(\C)C(=O)O)C(C)C)C(C)(C)C)C(C)(C)c1cccc(C)c1 | 90% | 89% | 0.65 nM | 0.23 nM | 19 nM | MED (Mus musculus [4]): <0.1 mpk; MTD (Mus musculus [5]): 1.5 mpk; Effect (Mus musculus [6]): Active; Effect (Mus musculus [7]): Active; Effect (Mus musculus [8]): Active
5 | CN[C@H](C(=O)N[C@H](C(=O)N(C)[C@H](/C=C(\C)C(=O)O)C(C)C)C(C)(C)C)C(C)(C)c1cc(F)cc(F)c1 | 90% | 84% | 16.2 nM | 6.2 nM | 457 nM | 
6 | CN[C@H](C(=O)N[C@H](C(=O)N(C)[C@H](/C=C(\C)C(=O)O)C(C)C)C(C)(C)C)C(C)(C)c1cc(C)cc(C)c1 | 85% | 88% | 1.23 nM | 0.55 nM | 44 nM | 
7 | CCOC(=O)/C(C)=C/[C@H](C(C)C)N(C)C(=O)[C@@H](NC(=O)[C@@H](NC)C(C)(C)c1cccc(C)c1)C(C)(C)C | 58% | 94% | 525 nM | 21.9 nM | 2410 nM | 
8 | CCOC(=O)/C(C)=C/[C@H](C(C)C)N(C)C(=O)[C@@H](NC(=O)[C@@H](NC)C(C)(C)c1ccc(C)c(C)c1)C(C)(C)C | 49% | 92% | 24 nM | 9.1 nM | 191 nM | MED (Mus musculus [4]): 0.5 mpk; MTD (Mus musculus [5]): >2 mpk; Effect (Mus musculus [9]): Active; Effect (Mus musculus [10]): Active; Effect (Mus musculus [11]): Active
9 | CN[C@H](C(=O)N[C@H](C(=O)N(C)[C@H](/C=C(\C)C(=O)O)C(C)C)C(C)(C)C)C(C)(C)c1ccsc1 | 88% | 96% | 6.6 nM | 2.1 nM | 724 nM | 
10 | CN[C@H](C(=O)N[C@H](C(=O)N(C)[C@H](/C=C(\C)C(=O)O)C(C)C)C(C)(C)C)C(C)(C)c1cn(C)c2ccccc12 [HEMIASTERLIN] |  |  | 1 nM | 0.3 nM | 76 nM | inhibition (Bos taurus [12]): inactive
11 | CCc1cccc(C(C)(C)[C@H](NC)C(=O)N[C@H](C(=O)N(C)[C@H](/C=C(\C)C(=O)O)C(C)C)C(C)(C)C)c1 | 88% | 90% | 1.8 nM | 0.79 nM | 62 nM | 
12 | CN[C@@H](C(=O)N[C@H](C(=O)N(C)[C@H](/C=C(\C)C(=O)O)C(C)C)C(C)(C)C)C(C)(C)c1ccc(C)cc1 | 95% | 94% | 27.5 nM | 17 nM | 1070 nM | 
13 | CCOC(=O)/C(C)=C/[C@H](C(C)C)N(C)C(=O)[C@@H](NC(=O)[C@H](NC)C(C)(C)c1cccc(C)c1)C(C)(C)C | 26% | 94% | 1700 nM | 263 nM | 3000 nM | 
14 | CN[C@H](C(=O)N[C@H](C(=O)N(C)[C@H](/C=C(\C)C(=O)O)C(C)C)C(C)(C)C)C(C)(C)c1ccccc1 [TALTOBULIN] | 91% |  | 2.4 nM | 1 nM | 81 nM | Effect (Mus musculus [13]): Active; Effect (Mus musculus [14]): Active; Effect (Mus musculus [15]): Active
15 | C=Cc1cccc(C(C)(C)[C@H](NC)C(=O)N[C@H](C(=O)N(C)[C@H](/C=C(\C)C(=O)O)C(C)C)C(C)(C)C)c1 | 88% | 90% | 2 nM | 0.86 nM | 130 nM | 
16 | CN[C@H](C(=O)N[C@H](C(=O)N(C)[C@H](/C=C(\C)C(=O)O)C(C)C)C(C)(C)C)C(C)(C)c1cccs1 | 92% | 88% | 3.9 nM | 2 nM | 162 nM | MED (Mus musculus [4]): 1 mpk; MTD (Mus musculus [5]): >5 mpk
17 | CN[C@H](C(=O)N[C@H](C(=O)N(C)[C@H](/C=C(\C)C(=O)O)C(C)C)C(C)(C)C)C(C)(C)c1ccc(C)cc1 | 95% | 94% | 2.6 nM | 1.5 nM | 55 nM | 
18 | CN[C@H](C(=O)N[C@H](C(=O)N(C)[C@H](/C=C(\C)C(=O)O)C(C)C)C(C)(C)C)C(C)(C)c1ccc(Cl)cc1 | 95% | 96% | 1.7 nM | 0.56 nM | 53 nM | 
19 | CN[C@H](C(=O)N[C@H](C(=O)N(C)[C@H](/C=C(\C)C(=O)O)C(C)C)C(C)(C)C)C(C)(C)c1cccc(-c2ccccc2)c1 | 86% | 84% | 5.4 nM | 1.9 nM | 149 nM | 
20 | CN[C@H](C(=O)N[C@H](C(=O)N(C)[C@H](/C=C(\C)C(=O)O)C(C)C)C(C)(C)C)C(C)(C)c1cccc(Br)c1 | 90% | 84% | 4.1 nM | 1.8 nM | 148 nM | MED (Mus musculus [4]): 1 mpk; MTD (Mus musculus [5]): 4 mpk; Effect (Mus musculus [16]): Active
21 | CN[C@@H](C(=O)N[C@H](C(=O)N(C)[C@H](/C=C(\C)C(=O)O)C(C)C)C(C)(C)C)C(C)(C)c1cccc(C)c1 | 88% | 89% | 19.9 nM | 7.9 nM | 446 nM | 
22 | CN[C@H](C(=O)N[C@H](C(=O)N(C)[C@H](/C=C(\C)C(=O)O)C(C)C)C(C)(C)C)C(C)(C)c1cccc(F)c1 | 103% | 93% | 1.8 nM | 1 nM | 77 nM | 
23 | CN[C@H](C(=O)N[C@H](C(=O)N(C)[C@H](/C=C(\C)C(=O)O)C(C)C)C(C)(C)C)C(C)(C)c1ccc(C)c(C)c1 | 88% | 88% | 1.13 nM | 0.4 nM |  | MED (Mus musculus [4]): 0.2 mpk; MTD (Mus musculus [5]): >1 mpk; IC50 (KB [17]): 39 nM
24 | CN[C@H](C(=O)N[C@H](C(=O)N(C)[C@H](/C=C(\C)C(=O)O)C(C)C)C(C)(C)C)C(C)(C)c1cccc(Cl)c1 | 91% | 88% | 3.2 nM | 1.14 nM | 91 nM | Effect (Mus musculus [18]): Active; MED (Mus musculus [4]): 0.3 mpk; MTD (Mus musculus [5]): 3 mpk; Effect (Mus musculus [19]): inactive
